Assay results: ChEMBL document CHEMBL4219255, “Targeting Transient Receptor Potential Vanilloid 1 (TRPV1) Channel Softly: The Discovery of Passerini Adducts as a Topical Treatment for Inflammatory Skin Disorders” (J Med Chem, 2018)
Active and inactive are the calls of the source. No cut-off for these calls is given here.

Assays:
Mus musculus [1] = assay: Analgesic activity in CFA-induced thermal hyperalgesia C57BL/6 mouse model assessed as reduction in latency time required to elicit paw withdrawal in response to radiant heat applied to the plantar surface of a hind paw at 10 to 100 ug administered as intraplantar injection treated at 24 hrs post CFA injection measured at 90 mins post dose; type: functional, organism-based
[2] = Drug metabolism in human liver microsomes assessed as glucuronide metabolite formation at 50 uM in presence of UDPGA after 60 mins by LC-ESI-MS analysis; type: ADME, microsome; conditions: 1 h
[3] = Drug metabolism in human plasma assessed as residual substrate levels at 100 uM up to 20 mins by HPLC-UV analysis; type: ADME, cell-free; conditions: read-out: Stability
[4] = molecular target: T1, Transient receptor potential cation channel subfamily V member 1 (Homo sapiens, UniProt Q8NER1); assay: Antagonist activity at TRPV1 (unknown origin) expressed in human SH-SY5Y cells assessed as inhibition of capsaicin-induced calcium increase after 25 mins by Fluo-4 NW dye-based fluorescence assay; type: cell-based
[5] = Drug metabolism in human liver cytosol assessed as glucuronide metabolite formation at 50 uM in presence of UDPGA after 60 mins by LC-ESI-MS analysis; type: ADME, subcellular; conditions: 1 h
[6] = Drug metabolism in human liver S9 fraction assessed as residual substrate levels at 50 uM up to 60 mins by HPLC-UV analysis; type: ADME, subcellular; conditions: read-out: Stability
[7] = molecular target: T1, Transient receptor potential cation channel subfamily V member 1; assay: Antagonist activity at TRPV1 (unknown origin) expressed in human SH-SY5Y cells assessed as inhibition of capsaicin-induced calcium influx at 1 uM after 25 mins by Fluo-4 NW dye-based fluorescence assay relative to capsaicin; type: cell-based
[8] = Drug metabolism in human fibroblast cells assessed as residual substrate levels at 50 uM up to 120 mins by HPLC-UV analysis; type: ADME, cell-based; conditions: read-out: Stability
Cocaine esterase = molecular target: T2, Cocaine esterase (Homo sapiens, UniProt O00748); assay: Drug metabolism assessed as recombinant human CE2-mediated compound hydrolysis by measuring rate constant at 50 uM up to 30 mins by LC-UV analysis; type: ADME; conditions: 0.5 h
T2 sequence (O00748 whole entry): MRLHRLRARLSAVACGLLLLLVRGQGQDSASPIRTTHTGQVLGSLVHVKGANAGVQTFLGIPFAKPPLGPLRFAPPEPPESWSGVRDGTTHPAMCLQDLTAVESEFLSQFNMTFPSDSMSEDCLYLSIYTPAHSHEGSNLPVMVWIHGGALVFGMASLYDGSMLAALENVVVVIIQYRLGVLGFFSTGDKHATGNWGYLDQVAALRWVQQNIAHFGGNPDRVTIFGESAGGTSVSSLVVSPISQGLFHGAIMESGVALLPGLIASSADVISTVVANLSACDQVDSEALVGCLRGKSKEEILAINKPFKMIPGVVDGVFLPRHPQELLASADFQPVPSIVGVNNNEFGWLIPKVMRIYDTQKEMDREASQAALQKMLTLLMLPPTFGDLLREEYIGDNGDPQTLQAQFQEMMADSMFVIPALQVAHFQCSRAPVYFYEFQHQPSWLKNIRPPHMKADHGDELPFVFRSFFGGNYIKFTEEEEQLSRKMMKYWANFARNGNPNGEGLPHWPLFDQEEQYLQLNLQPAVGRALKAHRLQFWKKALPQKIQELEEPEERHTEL
Summary of the method: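 Recombinant human carboxylesterase isoforms 1 and 2 were each incubated with the test ester. Hydrolysis was followed by HPLC-UV, tracking the disappearance of the substrate over incubation time relative to the initial amount. Chromatograms were also checked for peaks of the expected hydrolysis metabolites.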

[9] = Drug metabolism in human liver cytosol assessed as sulfate conjugate formation at 50 uM in presence of UDPGA after 60 mins by LC-ESI-MS analysis; type: ADME, subcellular; conditions: 1 h
Mus musculus [10] = assay: Analgesic activity in CFA-induced thermal hyperalgesia C57BL/6 mouse model assessed as reduction in CFA-induced ipsilateral paw withdrawal latency at 10 mg/kg, iv treated at 24 hrs post CFA injection measured at 60 mins post dose; type: functional, organism-based

T1 sequence (Q8NER1 whole entry): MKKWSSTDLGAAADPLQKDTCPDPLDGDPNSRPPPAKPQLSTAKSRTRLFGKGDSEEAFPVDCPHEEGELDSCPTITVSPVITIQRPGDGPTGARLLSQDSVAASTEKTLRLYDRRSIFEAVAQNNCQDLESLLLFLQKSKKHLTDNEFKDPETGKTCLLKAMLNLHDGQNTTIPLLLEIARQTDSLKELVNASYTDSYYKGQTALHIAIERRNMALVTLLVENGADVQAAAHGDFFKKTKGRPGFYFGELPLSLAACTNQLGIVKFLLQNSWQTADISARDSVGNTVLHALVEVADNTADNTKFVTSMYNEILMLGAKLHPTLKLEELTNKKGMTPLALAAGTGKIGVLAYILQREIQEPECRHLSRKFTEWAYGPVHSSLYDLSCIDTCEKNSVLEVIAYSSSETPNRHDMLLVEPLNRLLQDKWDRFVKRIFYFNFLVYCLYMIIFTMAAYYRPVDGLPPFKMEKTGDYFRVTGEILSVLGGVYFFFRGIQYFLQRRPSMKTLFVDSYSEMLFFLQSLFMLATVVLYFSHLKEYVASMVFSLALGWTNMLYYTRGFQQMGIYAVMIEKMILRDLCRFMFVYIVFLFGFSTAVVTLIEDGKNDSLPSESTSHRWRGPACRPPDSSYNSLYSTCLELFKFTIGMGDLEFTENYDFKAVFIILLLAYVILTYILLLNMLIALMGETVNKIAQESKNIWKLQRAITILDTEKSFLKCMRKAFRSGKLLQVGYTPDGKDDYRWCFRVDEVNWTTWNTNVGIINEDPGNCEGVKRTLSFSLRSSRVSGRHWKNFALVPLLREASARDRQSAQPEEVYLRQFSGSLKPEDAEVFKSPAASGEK

Drug metabolism [2]: Metabolite_Notdetected
remaining at 20 min, 100 µM [3]: 82%
IC50 [4]: 0.93 µM
Drug metabolism [5]: Metabolite_Notdetected
remaining at 1 h, 50 µM [6]: 0%
inhibition [7]: 59.8%
remaining at 2 h, 50 µM [8]: 13.3%
K (Cocaine esterase): 0.0555 min⁻¹
Drug metabolism [9]: Metabolite_Notdetected
Compound: CCCCCCCCCCCC(=O)OCC(=O)NCc1cc(OC)c(O)cc1I
Activity (Mus musculus [1]): Active
Activity (Mus musculus [10]): Active
